Source: publication PMC7311273 (Nuclear medicine and biology, 2020)
Where “and” joins values, the source holds several entries; their conditions need not be identical. Equal entries are not always repeated. Entries after “also recorded” stand apart in the source; their conditions may differ.

Assays:
[1] = normal CD-1 IGS male mice, 60 min; cited from earlier work
[2] = Subject tolerability to radiotracer administration; assay type: in vivo, human
[3] = system: prostate cancer osseous metastases; assay type: in vivo, human
Outline: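 Tracer given IV to men with prostate cancer and known or suspected bone metastases. 60-min dynamic PET from injection over a known or suspected lesion site, then skull-base to mid-thigh PET/CT at ~90 and 180 min. SUVpeak from 1 cm spheres on lesions, blood pool and normal bone. List-mode data subsampled to emulate lower activities (10 replicates, TOF OSEM, 4-mm voxels). Lesion SNR = Lmax/Lmax SD, decay-corrected.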

[4] = Normal organ dosimetry from whole body PET and urine collection, OLINDA/EXM; assay type: in vivo, human
Outline: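 Eight men received up to ~232 MBq IV. Six top-of-skull to mid-thigh PET scans (10 beds × 90 s) started ~1, 20, 40, 60, 120 and 150 min. Two low-dose CTs gave attenuation correction. Urine from voids after scans 4 and 6 was gamma-counted. Organ activities came from PET images; cortical bone from femur shaft density × 2130 cm3. Time-activity curves fitted mono/bi-exponentially or by Riemann sum.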

[5] = competition with equimolar amounts of ligands with gallium, cited from earlier work
[6] = 8 male humans, Standard Adult Male phantom
[7] = injected activity of 166.5 MBq (4.5 mCi)

## O=C(O)CN1CCN(CC(=O)O)CCN(CC(=O)NC(P(=O)(O)O)P(=O)(O)O)CCN(CC(=O)O)CC1.[68Ga] [[^68Ga]Ga-BPAMD, reference compound]
[1]
  bone uptake (retention): 9.2 % injected activity/g

## [^68Ga]Ga-3-(3-(((carboxymethyl)(2-((carboxymethyl)(5-(3-((diphosphonomethyl)amino)-3-oxopropyl)-2-hydroxybenzyl)amino)ethyl)amino)methyl)-4-hydroxyphenyl)propanoic acid [[^68Ga]Ga-P15-041]
[2]; 13 subjects
  changes in vital signs before and after injection: No clinically significant changes
[2]; administered to 13 subjects (12 completed protocol)
  tolerability / adverse events: well-tolerated with no reports of serious adverse events
[1]
  bone uptake (retention): 23.5 % injected activity/g
[3]; PET/CT, patients with prostate cancer bone metastases
  uptake in bone lesions: accumulated in known bone lesions; also recorded: lesion uptake consistently above background
[3]; dynamic cohort, n=4, compared to sites of osseous metastasis
  activity concentrations in blood and normal bone: low compared to sites of osseous metastasis
[3]; human PET
  clearance from blood and soft tissue: cleared rapidly from blood and soft tissue
[4]; [6]
  Effective dose equivalent, Mean: 2.31E-02 mSv/MBq
  Effective dose, Mean: 0.0173 ± 0.0036 mSv/MBq and 1.73E-02 mSv/MBq
  absorbed dose estimate, Adrenals, Mean: 1.02E-02 mSv/MBq
  absorbed dose estimate, Brain, Mean: 3.57E-03 mSv/MBq
  absorbed dose estimate, Breasts, Mean: 8.07E-03 mSv/MBq
  absorbed dose estimate, Gallbladder wall, Mean: 1.03E-02 mSv/MBq
  absorbed dose estimate, Heart Wall, Mean: 1.98E-02 mSv/MBq
  absorbed dose estimate, Kidneys, Mean: 4.93E-02 mSv/MBq
  absorbed dose estimate, Liver, Mean: 8.16E-03 mSv/MBq
  absorbed dose estimate, Lower large intestine wall, Mean: 1.29E-02 mSv/MBq
  absorbed dose estimate, Lungs, Mean: 1.73E-02 mSv/MBq
  absorbed dose estimate, Muscle, Mean: 9.19E-03 mSv/MBq
  absorbed dose estimate, Osteogenic cells, Mean: 2.63E-02 mSv/MBq
  absorbed dose estimate, Ovaries, Mean: 1.16E-02 mSv/MBq
  absorbed dose estimate, Pancreas, Mean: 1.03E-02 mSv/MBq
  absorbed dose estimate, Red Marrow, Mean: 8.04E-03 mSv/MBq
  absorbed dose estimate, Skin, Mean: 7.85E-03 mSv/MBq
  absorbed dose estimate, Small intestine, Mean: 2.41E-02 mSv/MBq
  absorbed dose estimate, Spleen, Mean: 1.17E-02 mSv/MBq
  absorbed dose estimate, Stomach wall, Mean: 9.77E-03 mSv/MBq
  absorbed dose estimate, Testes, Mean: 9.57E-03 mSv/MBq
  absorbed dose estimate, Thymus, Mean: 9.26E-03 mSv/MBq
  absorbed dose estimate, Thyroid, Mean: 8.92E-03 mSv/MBq
  absorbed dose estimate, Total Body, Mean: 1.07E-02 mSv/MBq
  absorbed dose estimate, Upper large intestine wall, Mean: 1.97E-02 mSv/MBq
  absorbed dose estimate, Uterus, Mean: 1.33E-02 mSv/MBq
[4]; 8 male humans, Standard Adult Male phantom, highest individual organ dose
  absorbed dose estimate, Urinary bladder wall, Mean: 0.135 mSv/MBq and 1.35E-01 mSv/MBq
[4]; [7]
  absorbed dose to the kidneys: 8.2 mSv
  absorbed dose to the urinary bladder wall: 22.5 mSv
  effective dose: 2.9 mSv

## O=C(O)CN(CCN(CC(=O)O)Cc1ccccc1O)Cc1ccccc1O [HBED, N, N’-bis(2-hydroxybenzyl)ethylenediamine-N,N’-diacetic acid]
[5]; versus DOTA
  out complexes DOTA by: 99%
[5]; versus NOTA
  out complexes NOTA by: 43%
